Activity calls are given as the source filed them.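 How the source made its calls, unless noted: active means viability at or under a set limit in both replicates, limit being median viability minus 3 SD (cut at about 48% in these data, passing the limit was not always enough); inconclusive means at or under the limit in just one replicate; inactive means at or above the limit in both replicates.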
Tests used:
[1] = reduced viability of SK-BR-3 breast cancer cells – cell-based, 24 h, human, pilot screen (AID 572;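 active means viability at or below 10% of carrier control in both of two separate runs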;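 further: compound exposure lasted between 18 and 24 h rather than exactly 24 h; 100% = carrier-treated control wells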); details: SK-BR-3 viability, CellTiter-Glo luminescence, at 10 µM, stronger effect = lower value
[2] = HUVEC growth inhibition – cell-based, human, primary screen (AID 575;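 active means viability at or below 30% in both replicate assays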;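 further: 100% = median of untreated cell wells with 0.1% DMSO on each plate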); details: HUVEC proliferation, CellTiter-Glo luminescence, 72 h; at 10 µM; stronger effect = lower value
In short: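 Test system – primary HUVEC, no more than 12 passages · Dosing – one dose, 10 µM final, 0.1% DMSO · Times – 72 h treatment at 37 °C · Measured by – ATP-based CellTiter-Glo luminescent read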

[3] = H69AR cell proliferation blockers – human, duplicate replicates, primary screen (AID 580); details: H69AR lung tumor cells viability, ATP luminescence, 72 h; at 10 µM; stronger effect = lower value;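 further: 100% = mean luminescence of untreated wells and 0% = no signal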
[4] = MRP1 drug-resistance reversers in H69AR cells – cell-based, doxorubicin co-treatment, pilot screen (AID 601;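 active means viability loss from added drug above about 55%, and viability with drug at most 40%, in both replicates, limit read from the data, passing the limit was not always enough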); details: CellTiter-Glo, 72 h, at 10 µM; for differential viability (reversal): stronger effect = higher value
[5] = yeast transport mutant growth inhibition pilot in 384-well plates, post-Golgi transport modulator project (AID 636; in the data active means inhibition above about 31%); details: absorbance 615 nm, about 18 h, stronger effect = higher value
[6] = growth suppression of yeast trafficking mutant, preliminary HTS, modulators of trafficking downstream of Golgi apparatus project, 1536-format plate, OD 615 nm (AID 637; in the data active means inhibition above about 30%); details: yeast transport mutant growth, absorbance 615 nm, 18 h; stronger effect = higher value
[7] = H69AR cells + 2 uM doxorubicin, measured here: viability with 2 uM doxorubicin, stronger effect = lower value
[8] = H69AR cells, compound alone cytotoxicity

Row | SMILES | viability [1] | viability [2] | viability [3] | differential viability (reversal) ([4]; H69AR cells + 2 uM doxorubicin) | viability [4, 7] [%] | viability [4, 8] [%] | inhibition [5] | inhibition [6]
1 | Cc1sc2nc3n(c(=O)c2c1C)NC(=O)CC3 | 104% (inactive) | 86.3% (inactive) | 94% (inactive) | 5.63% (inactive) | 88.4 | 94 | -4.79% (inactive) | 1.82% (inactive)
2 | O=S1(=O)C=C(Oc2ccc(F)cc2)c2ccccc21 | 100% (inactive) | 101% (inactive) | 92.5% (inactive) | 4.02% (inactive) | 88.5 | 92.5 | -7.03% (inactive) | 1.27% (inactive)
3 | COc1ccc(CCN2C(=O)CC(N3CCOCC3)C2=O)cc1 (stereo unspecified) | 88% (inactive) | 89.4% (inactive) | 96.2% (inactive) | 16.3% (inactive) | 79.9 | 96.2 | 2.05% (inactive) | -7.58% (inactive)
4 | Cc1noc(NS(=O)(=O)c2ccc(N)cc2)c1C | 97% (inactive) | 91% (inactive) | 105% (inactive) | 15.7% (inactive) | 89.1 | 105 | 2.34% (inactive) | -1.5% (inactive)
5 | CC(=O)O[C@H]1C[C@@H]2CC[C@@H]3[C@H](CC[C@@]4(C)[C@H]3C[C@H]([N+]3(C)CCCCC3)[C@@H]4OC(C)=O)[C@@]2(C)C[C@@H]1[N+]1(C)CCCCC1 | 111% (inactive) | 88.4% (inactive) | 94.5% (inactive) | -4.76% (inactive) | 99.3 | 94.5 | 1.04% (inactive) | 12.7% (inactive)
6 | O=C(CN1C(=O)c2cccc3cccc1c23)Nc1ccccc1C(=O)NCc1ccco1 | 89% (inactive) | 108% (inactive) | 78.9% (inactive) | -2.93% (inactive) | 81.8 | 78.9 | -1.49% (inactive) | -8.67% (inactive)
7 | O=C(NC1CCCCC1)c1nc2c(nnn2Cc2ccccc2Cl)c(=O)[nH]1 | 77% (inactive) | 104% (inactive) | 110% (inactive) | 12% (inactive) | 98.4 | 110 | -6.58% (inactive) | -7.58% (inactive)
8 | Cn1c(NC(=O)c2cccc(Cn3cc(Cl)cn3)c2)nc2ccccc21 | 83% (inactive) | 72.4% (inactive) | 68.9% (inactive) | 0.885% (inactive) | 68 | 68.9 | -4.93% (inactive) | -2.79% (inactive)
9 | COc1cc(C2N=C(c3ccccc3)NO2)cc(Br)c1O (stereo unspecified) | 90% (inactive) | 87.5% (inactive) | 84.8% (inactive) | -4.25% (inactive) | 89 | 84.8 | -3.12% (inactive) | -10% (inactive)
10 | CCOC(=O)c1ccc2[nH]c3c(c2c1)CCCCC3=O | 80% (inactive) | 105% (inactive) | 99.5% (inactive) | 8.96% (inactive) | 90.5 | 99.5 | -3.6% (inactive) | -0.73% (inactive)
11 | CN(Cc1ccccc1)C(=O)c1cc(-c2ccc(Br)cc2)on1 | 80% (inactive) | 94.2% (inactive) | 103% (inactive) | 7.97% (inactive) | 95.3 | 103 | -4% (inactive) | -3.45% (inactive)
12 | Cc1cc(C(=O)COC(=O)c2n[nH]c3ccccc23)c(C)n1C | 83% (inactive) | 90.4% (inactive) | 88.6% (inactive) | 5.96% (inactive) | 82.6 | 88.6 | -9.18% (inactive) | -4% (inactive)

Source: PubChem BioAssay
